Data on 11 compounds can be found in ChEMBL document CHEMBL1128478, “Structure-activity relationships of the potent combined endothelin-A/endothelin-B receptor antagonist Ac-DDip16-Leu-Asp-Ile-Ile-Trp21: development of endothelin-B receptor selective antagonists” (J Med Chem, 1995).

Each structure is given as a SMILES string. Structures can show the parent of a compound that is named as a salt. Numbered stars: 1 amine (or outer) side, 2 acyl side, 3 side chain; on linkers, the order of the positions; unused ones are H or OH. Square brackets hold non-standard residues; d marks the D form. Peptide text beside a SMILES is read from it. * marks the point of attachment. Diphenylacetyl = O=C(C(c1ccccc1)c1ccccc1)*; Dip = N[C@H](C(=O)O)C(c1ccccc1)c1ccccc1; Cyclohexanecarbonyl = O=C(C1CCCCC1)*; NHcHex = C1CCC(N*)CC1; CO = O=C([*:1])[*:2]; Tfa = O=C(C(F)(F)F)*

Broadly, the IC50 is the concentration at which inhibition is half-maximal.

For experiment [1], the target named is T1, Endothelin receptor type B (Rattus norvegicus, UniProt P21451).
T1 sequence (P21451 whole entry): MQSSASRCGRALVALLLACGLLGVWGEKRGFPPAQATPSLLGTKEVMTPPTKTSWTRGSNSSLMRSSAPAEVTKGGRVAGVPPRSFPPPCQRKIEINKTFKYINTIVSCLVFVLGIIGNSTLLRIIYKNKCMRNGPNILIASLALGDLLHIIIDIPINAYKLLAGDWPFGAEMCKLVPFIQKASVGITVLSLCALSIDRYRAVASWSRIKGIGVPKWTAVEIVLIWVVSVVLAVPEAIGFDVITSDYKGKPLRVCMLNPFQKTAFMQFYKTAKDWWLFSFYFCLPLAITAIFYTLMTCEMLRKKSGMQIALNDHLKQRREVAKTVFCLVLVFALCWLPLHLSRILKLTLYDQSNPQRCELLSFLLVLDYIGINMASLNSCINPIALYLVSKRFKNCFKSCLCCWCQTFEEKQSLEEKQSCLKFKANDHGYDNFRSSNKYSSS
Kind of experiment: Binding affinity against endothelin B receptor rat cerebellar membranes.

Experiment [2] has as its target T2, Endothelin receptor type B (Homo sapiens, UniProt P24530).
T2 sequence (P24530 whole entry): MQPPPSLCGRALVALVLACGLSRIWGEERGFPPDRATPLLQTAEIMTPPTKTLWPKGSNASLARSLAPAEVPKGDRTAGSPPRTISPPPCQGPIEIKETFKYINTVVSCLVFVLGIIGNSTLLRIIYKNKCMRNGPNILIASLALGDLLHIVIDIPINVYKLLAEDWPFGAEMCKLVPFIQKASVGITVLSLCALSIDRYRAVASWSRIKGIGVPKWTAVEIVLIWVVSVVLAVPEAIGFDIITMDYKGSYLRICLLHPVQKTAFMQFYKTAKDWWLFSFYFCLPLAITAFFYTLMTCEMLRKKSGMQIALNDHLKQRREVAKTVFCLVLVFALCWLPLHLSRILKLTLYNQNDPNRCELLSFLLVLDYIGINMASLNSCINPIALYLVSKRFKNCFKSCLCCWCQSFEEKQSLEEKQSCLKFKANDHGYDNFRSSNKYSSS
Briefly: Binding affinity measured in CHO cells stably transfected with the human endothelin B receptor. The class given is cell-based. Put shortly:
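Membranes come from confluent CHO-K1 clones stably expressing human ETB, grown in DME/F12 with 10% FCS and G418 0.5 mg/mL. Specific binding fitted by nonlinear least squares. Triplicate points per IC50.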

Experiment [3] is described as follows: Relative affinities for rat endothelin B receptor and human endothelin B receptor. Also noted: reference not given here.
Experiment [4] is described as follows: Relative affinities against endothelin A receptor (rabbit) and endothelin B receptor (rat). Also on record: reference not given here.
Experiment [5] has as its target T1, Endothelin receptor type B. Kind of experiment: Inhibition of SRTX-6c stimulated arachidonic acid release in CHO cells expressing rat ET- B receptors.

With `CC[C@H](C)[C@H](NC(=O)[C@H](CC(=O)O)NC(=O)[C@H](CCCNC(=N)N)NC(=O)[C@H](NC(C)=O)C(c1ccccc1)c1ccccc1)C(=O)N[C@H](C(=O)N[C@@H](Cc1c[nH]c2ccccc12)C(=O)O)[C@@H](C)CC`, the IC50 in experiment [1] was 10 nM; in experiment [2], 590 nM.

As for `CC[C@H](C)[C@H](NC(=O)[C@H](Cc1ccccc1)NC(=O)[C@H](CC(C)C)NC(=O)[C@@H](NC(C)=O)C(c1ccccc1)c1ccccc1)C(=O)N[C@H](C(=O)N[C@@H](Cc1c[nH]c2ccccc12)C(=O)O)[C@@H](C)CC` (Ac-[Dip]LFIIW-OH), the IC50 was 60 nM in experiment [1] and above 1600 nM in experiment [2]. For the same compound, the Ratio in experiment [3] turned out to be 17.

For the compound `CC[C@H](C)[C@H](NC(=O)[C@H](CC(=O)O)NC(=O)[C@H](CCCNC(=N)N)NC(=O)[C@@H](NC(C)=O)C(c1ccccc1)c1ccccc1)C(=O)N[C@H](C(=O)N[C@@H](Cc1c[nH]c2ccccc12)C(=O)O)[C@@H](C)CC`, in experiment [3], the Ratio worked out at 59.

Turning to `CC[C@H](C)[C@H](NC(=O)[C@H](CCCCN)NC(=O)[C@H](CC(C)C)NC(=O)C(NC(C)=O)C(c1ccccc1)c1ccccc1)C(=O)N[C@H](C(=O)N[C@@H](Cc1c[nH]c2ccccc12)C(=O)O)[C@@H](C)CC` (single isomer, unassigned), in experiment [2], the IC50 was above 10000 nM.

In the case of `CC[C@H](C)[C@H](NC(=O)[C@H](CC(=O)O)NC(=O)[C@H](CC(C)C)NC(=O)[C@@H](NC(=O)NC1CCCCC1)C(c1ccccc1)c1ccccc1)C(=O)N[C@H](C(=O)N[C@@H](Cc1c[nH]c2ccccc12)C(=O)O)[C@@H](C)CC` ({NHcHex-CO}-[Dip]LDIIW-OH), the IC50 in experiment [1] came to 68 nM; in experiment [5], 210 nM. Moreover, the Ratio in experiment [4] came to 29.4.

In the case of `CC[C@H](C)[C@H](NC(=O)[C@H](Cc1ccccc1)NC(=O)[C@H](CC(=O)O)NC(=O)[C@H](CC(C)C)NC(=O)[C@@H](NC(C)=O)C(c1ccccc1)c1ccccc1)C(=O)N[C@@H](Cc1c[nH]c2ccccc12)C(=O)O` (Ac-[Dip]LDFIW-OH), the half-inhibitory concentration (IC50) was found to be 56 nM in experiment [1] and 900 nM in experiment [2]. The Ratio in experiment [3] came out at 16.

In the case of `CC[C@H](C)[C@H](NC(=O)[C@H](CC(=O)O)NC(=O)[C@H](CC(C)C)NC(=O)[C@@H](NC(=O)NC)C(c1ccccc1)c1ccccc1)C(=O)N[C@H](C(=O)N[C@@H](Cc1c[nH]c2ccccc12)C(=O)O)[C@@H](C)CC` ({NHMe-CO}-[Dip]LDIIW-OH), the IC50 in experiment [1] is 140 nM; in experiment [5] it was 20 nM. Besides, the Ratio in experiment [4] was determined as 6.1.

Regarding `CC[C@H](C)[C@H](NC(=O)[C@H](CC(=O)O)NC(=O)[C@H](CC(C)C)NC(=O)[C@@H](NC(=O)C(c1ccccc1)c1ccccc1)C(c1ccccc1)c1ccccc1)C(=O)N[C@H](C(=O)N[C@@H](Cc1c[nH]c2ccccc12)C(=O)O)[C@@H](C)CC` (Diphenylacetyl-[Dip]LDIIW-OH), the half-maximal inhibitory concentration (IC50) was 1300 nM in experiment [1] and 9300 nM in experiment [5]. The Ratio in experiment [4] was determined as 2.

As for `CC[C@H](C)[C@H](NC(=O)[C@H](CC(=O)O)NC(=O)[C@H](CC(C)C)NC(=O)[C@@H](NC(=O)C1CCCCC1)C(c1ccccc1)c1ccccc1)C(=O)N[C@H](C(=O)N[C@@H](Cc1c[nH]c2ccccc12)C(=O)O)[C@@H](C)CC` (Cyclohexanecarbonyl-[Dip]LDIIW-OH), the IC50 in experiment [1] came out at 350 nM; in experiment [5], 560 nM. Besides, in experiment [4], the Ratio was found to be 17.8.

For the compound `CC[C@H](C)[C@H](NC(=O)[C@H](CCC(=O)O)NC(=O)[C@H](CC(C)C)NC(=O)[C@@H](NC(C)=O)C(c1ccccc1)c1ccccc1)C(=O)N[C@H](C(=O)N[C@@H](Cc1c[nH]c2ccccc12)C(=O)O)[C@@H](C)CC` (Ac-[Dip]LEIIW-OH), the IC50 in experiment [1] came out at 19 nM; in experiment [2] it was 1800 nM. Moreover, the Ratio in experiment [3] worked out at 95.

For the compound `CC[C@H](C)[C@H](NC(=O)[C@H](CC(=O)O)NC(=O)[C@H](CC(C)C)NC(=O)[C@@H](NC(=O)C(F)(F)F)C(c1ccccc1)c1ccccc1)C(=O)N[C@H](C(=O)N[C@@H](Cc1c[nH]c2ccccc12)C(=O)O)[C@@H](C)CC` (Tfa-[Dip]LDIIW-OH), the values for the IC50 in experiment [1] and in experiment [5] were 600 nM and 290 nM, respectively. The Ratio in experiment [4] is 0.42.
